Experimental data from ChEMBL document CHEMBL3856288, “Amidate Prodrugs of Deoxythreosyl Nucleoside Phosphonates as Dual Inhibitors of HIV and HBV Replication” (J Med Chem, 2016).

Experiments:
[1] = Cytotoxicity against human HepG2(2.2.15) cells assessed as reduction in cell viability by MTS assay; type: toxicity, cell-based
How it was run: (§1)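 HepG2 2.2.15 cells (stable line carrying two copies of the HBV ayw1 genome) were seeded at 1.5 × 10^4 cells/well in DMEM with 2% FBS and G418. After 16−24 h, compound was added in triplicate, and medium plus compound was renewed on day 3. On day 6, supernatant was Pronase-treated and extracellular HBV DNA was quantified by TaqMan qPCR against an HBV DNA standard curve to give EC50/EC90. Cell viability was read by MTS uptake to give CC50.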

[2] = Selectivity ratio of CC50 for human HepG2(2.2.15) cells to EC50 for reduction in HBV ayw1 extracellular DNA copy number; details: read-out: Ratio CC50/EC50
How it was run: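 HepG2 2.2.15 cells (two HBV ayw1 genome copies), 1.5 × 10^4 cells/well in DMEM with 2% FBS and G418; compound dosed in triplicate and medium renewed on day 3. On day 6, Pronase-treated supernatant HBV DNA measured by TaqMan qPCR against a standard curve, giving EC50. MTS uptake gave CC50, and the ratio was calculated from these.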

[3] = Cytotoxicity against human MT4 cells assessed as decrease in cell viability after 5 days by MTT assay; type: toxicity, cell-based
[4] = test system: Hepatitis B virus; assay: Antiviral activity against HBV ayw1 infected in human HepG2(2.2.15) cells assessed as reduction in viral replication by measuring extracellular viral DNA copy number after 6 days by real-time qPCR method; type: functional, cell-based; details: ayw1, HepG2 2.2.15, 144 h; how it was run: as §1
[5] = test system: Human immunodeficiency virus 1; assay: Antiviral activity against HIV1 3B infected in human MT4 cells assessed as protection against virus-induced cytopathic effect after 5 days by MTT assay; type: functional, cell-based; details: Human immunodeficiency virus 1, 3B, MT4, 120 h
[6] = Antiviral activity against HIV2 ROD infected in human MT4 cells assessed as protection against virus-induced cytopathic effect after 5 days by MTT assay; type: functional, cell-based, Human immunodeficiency virus type 2 (ISOLATE ROD); details: Human immunodeficiency virus 2, MT4, 120 h
[7] = Selectivity index, ratio of CC50 for human MT4 cells to EC50 for HIV1 3B infected in human MT4 cells; type: toxicity, cell-based; details: read-out: Ratio CC50/EC50
[8] = Selectivity index, ratio of CC50 for human MT4 cells to EC50 for HIV2 ROD infected in human MT4 cells; type: toxicity, cell-based; details: read-out: Ratio CC50/EC50
[9] = Selectivity ratio of CC50 for human HepG2(2.2.15) cells to EC50 for reduction in HBV ayw1 intracellular DNA copy number; type: ADME, cell-based; details: read-out: Ratio CC50/EC50
How it was run: (§2)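 The protocol was the same as the primary HepG2 2.2.15 assay (triplicate dosing, medium plus compound renewed on day 3, 6-day course). At the end, total intracellular DNA was isolated from the cells and HBV DNA copy number was measured by TaqMan qPCR to give EC50/EC90. CC50 came from MTS viability, and SI was taken as CC50/EC50.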

[10] = test system: Hepatitis B virus; assay: Antiviral activity against HBV ayw1 infected in human HepG2(2.2.15) cells assessed as reduction in viral replication by measuring intracellular viral DNA copy number after 6 days by real-time qPCR method; type: functional, cell-based; details: ayw1, HepG2 2.2.15, 144 h; how it was run: as §2
[11] = Drug level in pH 8 phosphate buffer treated with 1'alpha-(Adenin-9-yl)-2'-deoxy-3'-O-{[N-(diisoamyl-L-aspartate)](phenoxy)methylphosphonoamidate}-L-threose at 2 mg measured every 30 mins for 14 hrs by RP-HPLC/mass spectra analysis
[12] = Half life in human liver S9 fraction at 100 uM by HPLC-UV method; type: ADME, subcellular
How it was run: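 Incubation started by adding human liver S9 fraction (4 mg/mL) at 37 °C; aliquots at 0, 10, 20, 30, 60 min quenched in acetonitrile, centrifuged, supernatant analysed by C18 HPLC with UV at 260 nm; parent peak area versus time 0 gave percent remaining and half-life.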

[13] = Half life in human liver microsomes at 0.1 uM in presence of NADPH-regenerating system by HPLC MS/MS method; type: ADME
How it was run: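 Pooled liver microsomes preincubated 10 min at 37 °C with NADPH-regenerating system (1 mM NADP, 5 mM G6P, 1 U/mL G6PDHase) in phosphate buffer pH 7.4, 3 mM MgCl2, 1 mM EDTA; compound added at 0.1 μM final; samples at 0, 15, 30, 45, 60 min quenched in acetonitrile/methanol, analysed by HPLC MS/MS.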

Row | Compound | EC50 [4] | EC90 [4] | EC50 [10] | EC90 [10] | half-life at 100 µM [12] | half-life at 0.1 µM [13] | CC50 [1] | selectivity ratio [2] | CC50 at 120 h [3] | EC50 [5] | EC50 [6] | selectivity ratio [7] | selectivity ratio [8] | selectivity ratio [9] | Drug metabolism [11]
1 | CC(C)OC(=O)[C@H](C)NP(=O)(CO[C@H]1CO[C@@H](n2ccc(N)nc2=O)C1)Oc1ccccc1 (stereo partly drawn) | 47.9 µM | – | – | – | – | – | > 100 µM | > 2 | > 160 µM | > 160 µM | > 160 µM | – | – | – | –
2 | Cc1cn([C@H]2C[C@@H](OCP(=O)(N[C@@H](C)C(=O)OC(C)C)Oc3ccccc3)CO2)c(=O)[nH]c1=O (stereo partly drawn) | 0.26 µM | > 10 µM | – | – | – | – | > 100 µM | > 38 | 127 µM | 0.565 µM | 0.424 µM | 223 | 295 | – | –
3 | Cc1cn([C@H]2C[C@@H](OCP(=O)(N[C@@H](CC(=O)OCCC(C)C)C(=O)OCCC(C)C)Oc3ccccc3)CO2)c(=O)[nH]c1=O (stereo partly drawn) | 0.25 µM | > 100 µM | – | – | – | – | 34 µM | 136 | 42.2 µM | 0.0173 µM | 0.011 µM | 2350 | 3860 | – | –
4 | Nc1ccn([C@@H]2CS[C@H](CO)O2)c(=O)n1 [LAMIVUDINE] | 0.01 µM | > 2 µM | < 0.01 µM | > 2 µM | – | – | > 2 µM | > 200 | > 87.2 µM | – | – | > 39 | > 10 | > 254 | –
5 | CC(C)CCOC(=O)C[C@H](NP(=O)(O)CO[C@H]1CO[C@@H](n2cnc3c(N)ncnc32)C1)C(=O)OCCC(C)C | – | – | – | – | – | – | – | – | – | – | – | – | – | – | Metabolite detected

Continued, in another order:

Row | EC50 [4] | EC90 [4] | EC50 [10] | EC90 [10] | half-life at 100 µM [12] | half-life at 0.1 µM [13] | Compound | CC50 [1] | selectivity ratio [2] | CC50 at 120 h [3] | EC50 [5] | EC50 [6] | selectivity ratio [7] | selectivity ratio [8] | selectivity ratio [9] | Drug metabolism [11]
6 | > 100 µM | > 100 µM | – | – | – | – | CC(C)OC(=O)[C@H](C)NP(=O)(CO[C@H]1CO[C@@H](n2ccc(N)nc2=O)C1)N[C@@H](C)C(=O)OC(C)C | > 100 µM | – | ≥ 193 µM | > 193 µM | > 193 µM | – | – | – | –
7 | 0.28 µM | > 10 µM | – | – | – | – | CCCOC(=O)[C@H](Cc1ccccc1)NP(=O)(CO[C@H]1CO[C@@H](n2cc(C)c(=O)[nH]c2=O)C1)N[C@@H](Cc1ccccc1)C(=O)OCCC | > 10 µM | > 36 | 56.6 µM | 0.0292 µM | 0.0204 µM | 1970 | 2780 | – | –
8 | 40.2 µM | – | – | – | – | – | Cc1cn([C@H]2C[C@@H](OCP(=O)(O)O)CO2)c(=O)[nH]c1=O | > 100 µM | > 2.49 | 297 µM | 27.1 µM | 23.6 µM | 11 | 13 | – | –
9 | 79.6 µM | > 100 µM | – | – | – | – | Nc1ncnc2c1ncn2[C@@H]1OC[C@H](OCP(=O)(O)O)[C@H]1F | > 100 µM | – | 262 µM | ≥ 222 µM | ≥ 214 µM | – | – | – | –
10 | 0.01 µM | 4.2 µM | 0.03 µM | 6.37 µM | < 10 min | 7 min | CCCOC(=O)[C@H](Cc1ccccc1)NP(=O)(CO[C@H]1CO[C@@H](n2cnc3c(N)ncnc32)C1)N[C@@H](Cc1ccccc1)C(=O)OCCC | > 10 µM | > 1000 | 1.12 µM | 0.0033 µM | 0.002 µM | 347 | 570 | > 3330 | –
